pIC50: −log10 of the molar value.
Legend:
SK-MEL-28 = assay: Growth inhibition of proapoptotic stimuli-resistant human SK-MEL-28 cells after 72 hrs by MTT assay; type: functional, cell-based
Procedure, shortened: (§1)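 MTT assay. Cells were plated at 10,000–40,000 cells/mL and left 24 h to attach, then exposed to compound for 72 h (untreated controls). Formazan was read at 570 nm (reference 630 nm). Tested up to 10 μM (first panel) or up to 100 μM (second panel). Sextuplicate. U373 grown in MEM + 5% FBS; Hs683, SK-MEL-28 and B16F10 in RPMI + 10% FBS.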

[1] = Growth inhibition of proapoptotic stimuli-resistant human OE21 cells after 72 hrs by MTT assay; type: functional, cell-based
A549 = assay: Growth inhibition of proapoptotic stimuli-resistant human A549 cells after 72 hrs by MTT assay; type: functional, cell-based
Procedure, shortened: (§2)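 Cells plated 24 h in 96-well plates (10,000-40,000 cells/mL by cell type) in MEM (5% or 10% heat-inactivated FBS; with 100 μM non-essential amino acids for WI-38 and NHDF) or RPMI 10% FBS (A549), then exposed 72 h to compound up to 100 μM; MTT reduction read at 570 nm (reference 630 nm); sextuplicate.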

B16-F10 = assay: Growth inhibition of proapoptotic stimuli-sensitive mouse B16F10 cells after 72 hrs by MTT assay; type: functional, cell-based; procedure, shortened: as §1
[2] = Growth inhibition of proapoptotic stimuli-resistant human U373 cells after 72 hrs by MTT assay; type: functional, cell-based, U-373MG ATCC; procedure, shortened: as §1
[3] = Growth inhibition of proapoptotic stimuli-sensitive human Hs683 cells after 72 hrs by MTT assay; type: functional, cell-based, Hs 683; procedure, shortened: as §1
[4] = Growth inhibition of human WI38 cells after 72 hrs by MTT assay; type: cell-based; settings: WI-38, 72 h; procedure, shortened: as §2
[5] = Growth inhibition of human WS1 cells after 72 hrs by MTT assay; type: cell-based; settings: WS1, 72 h; procedure, shortened: as §2
NHDF = assay: Growth inhibition of human NHDF after 72 hrs by MTT assay; type: cell-based; procedure, shortened: as §2

SMILES | pIC50 (SK-MEL-28; Homo sapiens, SK-MEL-28, 72 h) | pIC50 ([1]; Homo sapiens, OE21, 72 h) | pIC50 (A549; Homo sapiens, A549, 72 h) | pIC50 (B16-F10; Mus musculus, B16-F10, 72 h) | pIC50 ([2]; Homo sapiens, U373 MG, 72 h) | pIC50 ([3]; Homo sapiens, Hs 683, 72 h) | pIC50 [4] | pIC50 [5] | pIC50 (NHDF) | pIC50 (SK-MEL-28; sk-mel-28) | pIC50 ([1]; oe21) | pIC50 (A549; a549) | pIC50 (B16-F10; b16-f10) | pIC50 ([2]; u-373mg atcc) | pIC50 ([3]; hs 683)
CC(=O)O[C@H]1[C@H]2c3cc4c(cc3CN3CCC(=C[C@@H]1O)[C@H]23)OCO4 | < 5.00 | < 5.00 | < 5.00 | < 5.00 | < 5.00 | < 5.00 | – | – | – | – | – | – | – | – | –
C1=C2CCN3Cc4cc5c(cc4[C@H]([C@@H]4O[C@H]14)[C@@H]23)OCO5 | 5.02 | 5.07 | 5.47 | 5.34 | 5.62 | 5.48 | 4.54 | 4.43 | 5.03 | – | – | – | – | – | –
C[N+]12CCC3=C[C@H](O)[C@@H](O)[C@@H](c4cc5c(cc4C1)OCO5)[C@@H]32 (some centres not stated) | – | – | – | – | – | – | – | – | – | < 5.00 | < 5.00 | < 5.00 | < 5.00 | < 5.00 | < 5.00
CC(=O)O[C@H]1C=C2CCN3Cc4cc5c(cc4[C@H]([C@@H]1O)[C@@H]23)OCO5 | < 5.00 | < 5.00 | < 5.00 | < 5.00 | < 5.00 | < 5.00 | 4.05 | < 4.00 | < 4.00 | – | – | – | – | – | –
CC(=O)O[C@H]1[C@H]2c3cc4c(cc3CN3CCC(=C[C@@H]1OC(C)=O)[C@H]23)OCO4 | < 5.00 | < 5.00 | < 5.00 | < 5.00 | < 5.00 | < 5.00 | – | – | – | – | – | – | – | – | –
O[C@H]1[C@H]2c3cc4c(cc3CN3CCC(=C[C@@H]1Cl)[C@H]23)OCO4 | < 5.00 | 5.02 | 5.42 | 5.16 | 5.64 | 5.51 | 4.34 | < 4.00 | 4.14 | – | – | – | – | – | –
c1cc2c3c(c1)-c1cc4c(cc1CN3CC2)OCO4 [ANHYDROLYCORINE] | < 5.00 | 5.06 | 5.35 | < 5.00 | 5.29 | 5.15 | 4.52 | 4.63 | 4.58 | – | – | – | – | – | –
O[C@@H]1CC=C2CCN3Cc4cc5c(cc4[C@H]1[C@@H]23)OCO5 [CARANINE] | < 5.00 | < 5.00 | < 5.00 | < 5.00 | < 5.00 | < 5.00 | – | – | – | – | – | – | – | – | –
COC1=C[C@@H]2CCN3Cc4cc5c(cc4[C@@H]([C@H]23)[C@@H]1O)OCO5 [AMARBELLISINE] | 5.08 | – | 5.14 | 5.17 | – | 5.08 | < 4.00 | 4.01 | < 4.00 | – | – | – | – | – | –
CC(=O)O[C@H]1[C@H]2c3cc4c(cc3CN3CC[C@H](C[C@@H]1OC(C)=O)[C@H]23)OCO4 | < 5.00 | < 5.00 | < 5.00 | < 5.00 | < 5.00 | < 5.00 | – | – | – | – | – | – | – | – | –
[O-]c1cc2c3c(c1)c1cc4c(cc1c[n+]3CC2)OCO4 [UNGEREMINE] | < 5.00 | < 5.00 | < 5.00 | < 5.00 | 5.08 | < 5.00 | – | – | – | – | – | – | – | – | –
O=C1c2cc3c(cc2[C@@H]2[C@H](O)[C@@H](O)C[C@H]4CCN1[C@H]42)OCO3 | < 5.00 | < 5.00 | < 5.00 | < 5.00 | < 5.00 | < 5.00 | – | – | – | – | – | – | – | – | –
O[C@H]1[C@H]2c3cc4c(cc3CN3CCC(=C[C@H]1O)[C@H]23)OCO4 | < 5.00 | < 5.00 | < 5.00 | < 5.00 | < 5.00 | < 5.00 | – | – | – | – | – | – | – | – | –
COc1cc2c(cc1O)CN1CCC3=CC[C@@H](O)[C@@H]2[C@@H]31 [NORPLUVINE] | < 5.00 | < 5.00 | < 5.00 | < 5.00 | < 5.00 | < 5.00 | – | – | – | – | – | – | – | – | –
COc1cc2c(cc1O)[C@@H]1[C@H](O)[C@@H](O)C=C3CCN(C2)[C@H]31 [PSEUDOLYCORINE] | < 5.00 | – | – | 5.12 | – | 5.10 | 4.36 | 4.10 | 4.17 | – | – | – | – | – | –
CC(=O)O[C@H]1[C@H]2c3cc4c(cc3CN3CC[C@@H](C[C@@H]1OC(C)=O)[C@H]23)OCO4 | < 5.00 | < 5.00 | < 5.00 | < 5.00 | < 5.00 | < 5.00 | – | – | – | – | – | – | – | – | –
C1=C2CCN3Cc4cc5c(cc4[C@H](CC1)[C@@H]23)OCO5 [LYCORENE] | < 5.00 | < 5.00 | < 5.00 | < 5.00 | < 5.00 | < 5.00 | – | – | – | – | – | – | – | – | –
O=C1C=C2CCN3Cc4cc5c(cc4[C@H]([C@@H]1O)[C@@H]23)OCO5 | < 5.00 | < 5.00 | – | < 5.00 | < 5.00 | < 5.00 | – | – | – | – | – | – | – | – | –
O[C@H]1[C@H]2c3cc4c(cc3CN3CC[C@@H](C[C@@H]1O)[C@H]23)OCO4 | < 5.00 | < 5.00 | < 5.00 | < 5.00 | < 5.00 | < 5.00 | – | – | – | – | – | – | – | – | –
O[C@H]1[C@H]2c3cc4c(cc3CN3CC[C@H](C[C@@H]1O)[C@H]23)OCO4 | < 5.00 | < 5.00 | < 5.00 | < 5.00 | < 5.00 | < 5.00 | – | – | – | – | – | – | – | – | –

Source: ChEMBL document CHEMBL1154185 (J Med Chem, 2009)
